Laboratory results from ChEMBL document CHEMBL4842395, “Design and Synthesis of Oleanolic Acid Trimers to Enhance Inhibition of Influenza Virus Entry” (ACS Med Chem Lett, 2021).

What was measured:
[1] = Cytotoxicity against MDCK cells assessed as reduction in cell viability by CellTiter-Glo assay; type: cell-based, Canis lupus familiaris; settings: dog
Outline: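 Viability of normal, uninfected MDCK cells measured by CellTiter-Glo. Medium containing 1% DMSO was the negative control. CC50 is the concentration that reduces viability by 50%.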

Influenza A virus [2] = assay: Antiviral activity against Influenza A virus (A/WSN/1933(H1N1)) infected in MDCK cells assessed as s reduction in virus-induced cytopathic effect after 40 hrs incubation by CellTiter-Glo assay; type: functional, organism-based
Outline: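 CPE-based dose–response in MDCK cells infected with A/WSN/33 (H1N1), using the CellTiter-Glo viability read-out. Medium with 1% DMSO was the negative control and oseltamivir phosphate the positive control. IC50 is the concentration giving 50% inhibition of virus-induced CPE. Means of duplicate samples from three independent experiments.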

Influenza A virus [3] = assay: Antiviral activity against Influenza A virus (A/Hong Kong/4801/2014 (H3N2)) infected in cells assessed as reduction in infected cells; type: functional, organism-based
Influenza B virus = assay: Antiviral activity against Influenza B virus (B/Sichuan/531/2018(Victoria)) infected in cells assessed as reduction in infected cells; type: functional, organism-based
Influenza A virus [4] = assay: Antiviral activity against Influenza A virus (A/WSN/1933(H1N1)) infected in MDCK cells assessed as inhibition of virus-induced cytopathic effect at 100 uM measured after 40 hrs incubation by inverted microscpic imaging analysis; type: functional
Outline: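 MDCK cells infected with influenza A/WSN/33 (H1N1), with compounds at 100 μM. Viral CPE judged by direct microscopic observation. DMSO served as the negative control and oseltamivir phosphate as the positive control. Triplicate experiments, with standard deviations.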

[5] = Selectivity ratio of CC50 for MDCK cells to IC50 for Influenza A virus A/WSN/33(H1N1) infected in MDCK cells; type: toxicity, cell-based; settings: dog, read-out: Ratio CC50/IC50
Outline: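 Selectivity index calculated as CC50 (uninfected MDCK cells, CellTiter-Glo) divided by IC50 (inhibition of A/WSN/33 H1N1-induced CPE in MDCK cells).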

[6] = Selectivity index, ratio of CC50 for MDCK cells to IC50 for antiviral activity against Influenza A virus (A/Hong Kong/4801/2014 (H3N2)); type: toxicity; settings: dog, read-out: Ratio CC50/IC50

| Compound | CC50 [1] | IC50 (Influenza A virus [2]) | IC50 (Influenza A virus [3]) | IC50 (Influenza B virus) | inhibition at 100 µM (Influenza A virus [4]) | selectivity ratio [5] | selectivity ratio [6] |
| --- | --- | --- | --- | --- | --- | --- | --- |
| CCOC(=O)C1=C[C@@H](OC(CC)CC)[C@H](NC(C)=O)[C@@H](N)C1 [OSELTAMIVIR PHOSPHATE] | > 100 µM | 1.82 µM | > 100 µM | > 100 µM | > 80% | > 55 |  |
| CC1(C)CC[C@]2(C(=O)NCCOCCn3cc(OCc4cc(COc5cn(CCOCCNC(=O)[C@]67CCC(C)(C)C[C@H]6C6=CC[C@@H]8[C@@]9(C)CC[C@H](O)C(C)(C)[C@@H]9CC[C@@]8(C)[C@]6(C)CC7)nn5)cc(COc5cn(CCOCCNC(=O)[C@]67CCC(C)(C)C[C@H]6C6=CC[C@@H]8[C@@]9(C)CC[C@H](O)C(C)(C)[C@@H]9CC[C@@]8(C)[C@]6(C)CC7)nn5)c4)nn3)CC[C@]3(C)C(=CC[C@@H]4[C@@]5(C)CC[C@H](O)C(C)(C)[C@@H]5CC[C@]43C)[C@@H]2C1 | > 100 µM | 16.7 µM |  |  | > 80% | > 5.98 |  |
| CC1(C)CC[C@]2(C(=O)NCc3cn(Cc4cc(Cn5cc(CNC(=O)[C@]67CCC(C)(C)C[C@H]6C6=CC[C@@H]8[C@@]9(C)CC[C@H](O)C(C)(C)[C@@H]9CC[C@@]8(C)[C@]6(C)CC7)nn5)cc(Cn5cc(CNC(=O)[C@]67CCC(C)(C)C[C@H]6C6=CC[C@@H]8[C@@]9(C)CC[C@H](O)C(C)(C)[C@@H]9CC[C@@]8(C)[C@]6(C)CC7)nn5)c4)nn3)CC[C@]3(C)C(=CC[C@@H]4[C@@]5(C)CC[C@H](O)C(C)(C)[C@@H]5CC[C@]43C)[C@@H]2C1 | > 100 µM | 6.86 µM |  |  | > 80% | > 14.6 |  |
| CC1(C)CC[C@]2(C(=O)NCCCCCc3cn(Cc4cc(Cn5cc(CCCCCNC(=O)[C@]67CCC(C)(C)C[C@H]6C6=CC[C@@H]8[C@@]9(C)CC[C@H](O)C(C)(C)[C@@H]9CC[C@@]8(C)[C@]6(C)CC7)nn5)cc(Cn5cc(CCCCCNC(=O)[C@]67CCC(C)(C)C[C@H]6C6=CC[C@@H]8[C@@]9(C)CC[C@H](O)C(C)(C)[C@@H]9CC[C@@]8(C)[C@]6(C)CC7)nn5)c4)nn3)CC[C@]3(C)C(=CC[C@@H]4[C@@]5(C)CC[C@H](O)C(C)(C)[C@@H]5CC[C@]43C)[C@@H]2C1 | > 100 µM |  |  |  | > 80% |  |  |
| CC1(C)CC[C@]2(C(=O)NCCCCc3cn(CC(CO)(Cn4cc(CCCCNC(=O)[C@]56CCC(C)(C)C[C@H]5C5=CC[C@@H]7[C@@]8(C)CC[C@H](O)C(C)(C)[C@@H]8CC[C@@]7(C)[C@]5(C)CC6)nn4)Cn4cc(CCCCNC(=O)[C@]56CCC(C)(C)C[C@H]5C5=CC[C@@H]7[C@@]8(C)CC[C@H](O)C(C)(C)[C@@H]8CC[C@@]7(C)[C@]5(C)CC6)nn4)nn3)CC[C@]3(C)C(=CC[C@@H]4[C@@]5(C)CC[C@H](O)C(C)(C)[C@@H]5CC[C@]43C)[C@@H]2C1 | > 100 µM | 25.1 µM |  |  | > 80% | > 3.99 |  |
| CC1(C)CC[C@]2(C(=O)NCCc3cn(Cc4cc(Cn5cc(CCNC(=O)[C@]67CCC(C)(C)C[C@H]6C6=CC[C@@H]8[C@@]9(C)CC[C@H](O)C(C)(C)[C@@H]9CC[C@@]8(C)[C@]6(C)CC7)nn5)cc(Cn5cc(CCNC(=O)[C@]67CCC(C)(C)C[C@H]6C6=CC[C@@H]8[C@@]9(C)CC[C@H](O)C(C)(C)[C@@H]9CC[C@@]8(C)[C@]6(C)CC7)nn5)c4)nn3)CC[C@]3(C)C(=CC[C@@H]4[C@@]5(C)CC[C@H](O)C(C)(C)[C@@H]5CC[C@]43C)[C@@H]2C1 | > 100 µM | 31.6 µM |  |  | > 80% | > 3.17 |  |
| CC1(C)CC[C@]2(C(=O)NCCc3cn(CC(CO)(Cn4cc(CCNC(=O)[C@]56CCC(C)(C)C[C@H]5C5=CC[C@@H]7[C@@]8(C)CC[C@H](O)C(C)(C)[C@@H]8CC[C@@]7(C)[C@]5(C)CC6)nn4)Cn4cc(CCNC(=O)[C@]56CCC(C)(C)C[C@H]5C5=CC[C@@H]7[C@@]8(C)CC[C@H](O)C(C)(C)[C@@H]8CC[C@@]7(C)[C@]5(C)CC6)nn4)nn3)CC[C@]3(C)C(=CC[C@@H]4[C@@]5(C)CC[C@H](O)C(C)(C)[C@@H]5CC[C@]43C)[C@@H]2C1 | > 100 µM | 2.87 µM |  |  | > 80% | > 34.8 |  |
| CC1(C)CC[C@]2(C(=O)NCCOCCOCCOCCn3cc(OCc4cc(COc5cn(CCOCCOCCOCCNC(=O)[C@]67CCC(C)(C)C[C@H]6C6=CC[C@@H]8[C@@]9(C)CC[C@H](O)C(C)(C)[C@@H]9CC[C@@]8(C)[C@]6(C)CC7)nn5)cc(COc5cn(CCOCCOCCOCCNC(=O)[C@]67CCC(C)(C)C[C@H]6C6=CC[C@@H]8[C@@]9(C)CC[C@H](O)C(C)(C)[C@@H]9CC[C@@]8(C)[C@]6(C)CC7)nn5)c4)nn3)CC[C@]3(C)C(=CC[C@@H]4[C@@]5(C)CC[C@H](O)C(C)(C)[C@@H]5CC[C@]43C)[C@@H]2C1 | > 100 µM | 9.84 µM |  |  | > 80% | > 10.2 |  |
| CC1(C)CC[C@]2(C(=O)NCCCCCc3cn(CC(CO)(Cn4cc(CCCCCNC(=O)[C@]56CCC(C)(C)C[C@H]5C5=CC[C@@H]7[C@@]8(C)CC[C@H](O)C(C)(C)[C@@H]8CC[C@@]7(C)[C@]5(C)CC6)nn4)Cn4cc(CCCCCNC(=O)[C@]56CCC(C)(C)C[C@H]5C5=CC[C@@H]7[C@@]8(C)CC[C@H](O)C(C)(C)[C@@H]8CC[C@@]7(C)[C@]5(C)CC6)nn4)nn3)CC[C@]3(C)C(=CC[C@@H]4[C@@]5(C)CC[C@H](O)C(C)(C)[C@@H]5CC[C@]43C)[C@@H]2C1 | > 100 µM | 0.57 µM | 1.2 µM | > 100 µM | > 80% | > 175 | > 83.3 |
| CC1(C)CC[C@]2(C(=O)NCc3cn(CC(CO)(Cn4cc(CNC(=O)[C@]56CCC(C)(C)C[C@H]5C5=CC[C@@H]7[C@@]8(C)CC[C@H](O)C(C)(C)[C@@H]8CC[C@@]7(C)[C@]5(C)CC6)nn4)Cn4cc(CNC(=O)[C@]56CCC(C)(C)C[C@H]5C5=CC[C@@H]7[C@@]8(C)CC[C@H](O)C(C)(C)[C@@H]8CC[C@@]7(C)[C@]5(C)CC6)nn4)nn3)CC[C@]3(C)C(=CC[C@@H]4[C@@]5(C)CC[C@H](O)C(C)(C)[C@@H]5CC[C@]43C)[C@@H]2C1 | > 100 µM | 4.69 µM |  |  | > 80% | > 21.3 |  |
| CC1(C)CC[C@]2(C(=O)O)CC[C@]3(C)C(=CC[C@@H]4[C@@]5(C)CC[C@H](O)C(C)(C)[C@@H]5CC[C@]43C)[C@@H]2C1 [OLEANOLIC_ACID] | > 100 µM | 72.3 µM |  |  | > 80% | > 1.38 |  |
